Screening data deposited in PubChem BioAssay by The Scripps Research Institute Molecular Screening Center.
A selection: hits, their analogues and other compounds. The true share with any hit is near 4.5%.
CHO parental Ca = signal in parental CHO cells, OX1R antagonist counter-screen. parental CHO-K1, ATP-induced calcium, Fluo-8 fluorescence. inhibition, % at 5.6 µM. 330,000 tested, 0.63% active. AID 463079;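 active = inhibition above that plate's mean sample inhibition plus 3 SD, cut at about 26% in these data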;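 note: 0% = ATP-challenged DMSO wells and 100% = DMSO wells without ATP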
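Assay system: parental CHO cells; Read-out basis: percent inhibition of ATP-evoked calcium rise, normalized to controls; Benchmarks: ATP and no-ATP DMSO wells; Compound dosing: single nominal dose of 5.6 µM per compound; Signal: Fluo-8 calcium dye fluorescence; Also added: ATP as calcium-mobilizing challenge; Repeats: singlicate.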
TAAR1 ag = agonists of human TAAR1; AID 624467; activation, % at 3 µM; CHO RD-HGA16 TAAR1, Fluo-8 calcium fluorescence; vehicle wells 0%, saturating PEA agonist 100%; 360,000 tested, 0.99% active;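 active = activation above the mean activation of all test compounds in the run plus 3 SD, cut at about 38% in these data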
Target sequence (Q96RJ0 whole entry, looked up): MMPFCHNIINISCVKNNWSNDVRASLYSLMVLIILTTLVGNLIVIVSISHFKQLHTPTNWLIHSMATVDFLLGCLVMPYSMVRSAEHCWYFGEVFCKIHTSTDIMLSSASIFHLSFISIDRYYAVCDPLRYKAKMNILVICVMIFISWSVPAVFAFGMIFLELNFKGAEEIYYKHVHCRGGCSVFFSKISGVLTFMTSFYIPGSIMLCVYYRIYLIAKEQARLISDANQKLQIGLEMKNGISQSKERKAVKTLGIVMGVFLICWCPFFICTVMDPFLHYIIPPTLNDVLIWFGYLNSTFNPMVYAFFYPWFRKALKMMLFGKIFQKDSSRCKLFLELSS
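Repeats: no replicates (n 1) | Material: CHO-derived RD-HGA16 cells with stable Gα16 and human TAAR1 | Technique: Kinetic Fluo-8 calcium fluorescence | Schedule: 17-24 h seeding, 75 min 37 °C dye, 30 min RT | Evaluation: % activation from peak over basal fluorescence ratio, DMSO-to-PEA scaled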
GPR7 antag = antagonists of human GPR7 (neuropeptides B/W receptor 1) | 290,000 tested, 1.1% active | inhibition, % at 4.4 µM | GPR7-expressing cells, fluorescence antagonist assay | P48145 | AID 1861; in the data active = inhibition above about 16%, passing the limit was not always enough;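 note: cells stimulated with the agonist NPW; 0% = agonist with vehicle and 100% = vehicle without agonist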
OX1R antag-1 = antagonists of human orexin 1 receptor; O43613; CHO/OX1R cells, Fluo-8 calcium fluorescence, orexin A; inhibition, % at 5 µM; 330,000 tested, 0.43% active;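 active = inhibition above its plate's threshold, mean inhibition of all tested compounds on the plate plus 3 SD, cut at about 37% in these data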;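 note: 0% = orexin A challenge wells and 100% = SB-334867-A antagonist wells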
TAAR1 antagonist = antagonists of human TAAR1; AID 624466; inhibition, % at 3 µM; CHO RD-HGA16 TAAR1, Fluo-8 calcium fluorescence, antagonist; 360,000 tested, 1.5% active;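 active = inhibition above a per-plate cutoff, the mean inhibition of test compounds on that plate plus 3 SD, cut at about 49% in these data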;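 note: 0% = DMSO plus EC80 beta-PEA response and 100% = DMSO alone without agonist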
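System: RD-HGA16 CHO cells with stable hTAAR1 and Gα16 | Probe or stimulus: EC80 β-phenethylamine stimulus | Dosing: 3 µM, single point | Times: Dye loading 75 min at 37 °C, then 30 min room temperature | Measured by: Fluo-8 calcium-sensitive fluorescence | Read-out basis: % inhibition of agonist calcium response | Replicates: n of 1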
OX1R antag-2 = antagonists of human orexin 1 receptor (OX1R); O43613; OX1R-expressing cells, FRET antagonist read-out; inhibition, % at 6.6 µM; 330,000 tested, 1.8% active; AID 485270; in the data active = inhibition mostly above about 38%, no sharp cut-off; inactive = mostly below about 40%;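 note: 0% = agonist challenge alone and 100% = reference antagonist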
TAAR1 nonsel count = nonselective antagonism, TAAR1 counter-screen. shares compounds with TAAR1 antagonist. counterscreen cell line, calcium fluorescence, antagonist mode. inhibition, % at 3 µM. 2,400 tested, 77% active. AID 651780; in the data active = inhibition above about 22%;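 note: CHO-Ga16 host cells stimulated with ATP at an EC80 level; 0% = agonist EC80 plus vehicle and 100% = vehicle without agonist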
TAAR1 antag conf = human TAAR1 antagonism, confirmed; shares compounds with TAAR1 antagonist; TAAR1-expressing cells, fluorescence antagonist read-out; inhibition, % at 3 µM; 2,400 tested, 40% active; in the data active = inhibition above about 49%;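 note: CHO-Ga16 host cells challenged with agonist PEA near its EC80; 0% = agonist at EC80 plus vehicle and 100% = vehicle with no agonist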
Ga16 ag counter = nonselective Ga16 agonism, counter-screen; shares compounds with TAAR1 antagonist; Ga16-expressing cells, calcium fluorescence, agonist counterscreen; activation, % at 3 µM; 2,400 tested, 18% active; AID 651953; in the data active = activation above about 12%;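 note: 0% = vehicle wells and 100% = saturating stimulus response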
TAAR1 ag count = activates human TAAR1 in antagonist counter-screen. shares compounds with TAAR1 antagonist. hTAAR1 cell line, fluorescence activation, agonist mode. activation, % at 3 µM. 2,400 tested, 2% active; in the data active = activation above about 37%;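 note: CHO cells stably expressing TAAR1 with calcium dye readout; 0% = DMSO vehicle and 100% = full agonist response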
The depositor's hits bear a star; x = no result given.

SMILES	CHO parental Ca	TAAR1 ag	GPR7 antag	OX1R antag-1	TAAR1 antagonist	OX1R antag-2	TAAR1 nonsel count	TAAR1 antag conf	Ga16 ag counter	TAAR1 ag count
CCN(CC(=O)Nc1ccc(N2CCOCC2)cc1)C(=O)c1ccc(C(F)(F)F)cc1	-12	2	-7	-13	-8	4	x	x	x	x
O=S(=O)(c1ccc(NC(=S)NN=Cc2ccccc2O)cc1)N1CCCCC1	x	13	x	x	90*	x	40*	89*	11	34
CC(c1ccccc1)N(C)C(=O)CSc1nnc(C2CC2)n1C1CC1 (stereo not drawn)	-13	15	x	-25	13	12	x	x	x	x
CCN1C(=O)C(CC(=O)Nc2ccc(OC)cc2)N(CCCN2CCN(c3ccc(F)cc3)CC2)C1=S (stereo not drawn)	-19	27	9	-12	66*	11	32*	45	17*	15
COc1ccc(CCNCc2ccccc2N2CCCC2)cc1	-20	11	15	-34	-11	5	x	x	x	x
COc1ccccc1NS(=O)(=O)c1c(C)nc2sccn2c1=O	-2	1	3	-12	3	7	x	x	x	x
Cc1c(C(=O)N/N=C/c2cccs2)nc2ccccn12	-6	2	0	2	-5	34	x	x	x	x
Cc1cccc(/C=C2\Sc3ccc(C(=O)N4CCC(C(N)=O)CC4)cc3N(C)C2=O)c1	-5	7	9	2	60*	3	18	26	6	6
Cc1ccc(S(=O)(=O)CCC(=O)OCC(=O)Nc2ccc(N3CCOCC3)cc2)cc1	-9	3	x	-22	-4	18	x	x	x	x
O=C(OCC(=O)N(Cc1ccccc1)Cc1ccccc1)c1ccccc1NCCO	-3	8	x	-21	70*	13	35*	51*	7	4
COC(=O)[C@]12CCCCC=C1N(Cc1ccc3c(c1)OCO3)C(=O)[C@H](CC(=O)N1CCN(C(=O)C3CC3)CC1)C2	x	10	x	x	27	x	x	x	x	x
NC(=O)c1nsc(C(=O)N(c2ccc(F)cc2)C(C(=O)NCC2CCCO2)c2ccc3ncccc3c2)c1N (stereo not drawn)	-13	13	-9	-14	49*	33	25*	33	6	6
CCC1(CC)NC(=O)N(CC(=O)OCC(=O)Nc2ccccc2[N+](=O)[O-])C1=O	-9	19	-8	-12	68*	38	23*	52*	12*	10
O=C(Cc1c[nH]c2ccccc12)Nc1ccc(Nc2cccnc2)c(-c2ccc(Cl)c(Cl)c2)c1	x	11	x	x	71*	x	38*	56*	9	10
COc1ccccc1/C=C/C(=O)OCC(=O)Nc1c(C)nn(-c2ccccc2)c1C	-25	21	x	-22	66*	10	21*	44	10	6
CCn1c(N2CCN(C(=O)c3ccco3)CC2)nc2ccccc21	-14	1	-6	1	-6	2	x	x	x	x
Cc1ccc2cccc(OCC(=O)Nc3cccc(S(=O)(=O)N4CCCC4)c3)c2n1	-10	15	x	-8	75*	19	34*	57*	9	7
Nc1c(C(=O)NCC2CCCO2)sc2nc3c(c(-c4ccco4)c12)CC/C3=C\c1ccco1 (stereo not drawn)	x	16	7	x	53*	x	-2	0	3	2
CCOC(=O)c1cnc2c(C#N)cnn2c1N	-9	1	-2	-8	2	15	x	x	x	x
COc1ccc(CNC(=O)C(c2ccco2)N(C(=O)c2ccccn2)c2ccccc2)cc1 (stereo not drawn)	-20	10	0	-7	64*	10	22*	34	6	4
Cc1cc(C)cc(C(=O)Nc2c3c(nn2C(C)(C)C)CS(=O)(=O)C3)c1	-16	0	9	-17	-12	8	x	x	x	x
CC(C)(C)N1C(=O)c2ccc(C(=O)Nc3nccs3)cc2C1=O	-28	12	-11	-34	49*	14	13	37	6	2
